ARNT TACC3 PPI: disruptors of ARNT/TACC3 protein interaction, primary screen, biochemical, AlphaScreen, single concentration; AlphaScreen His-ARNT PAS-B/GST-TACC3 binding, luminescence; TACC3 fragment carries E629A point mutation; inhibition, % at 9.99 µM; 0.66% of 390,000 active; AID 623870, 2012;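 active = mean inhibition of replicates at least 50% and at least half of replicates each reaching 50%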;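 note: 0% = complete ARNT plus TACC3 wells and 100% = ARNT alone without TACC3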
SR-BI DiI inh: inhibitors of SR-BI mediated HDL lipid uptake, primary screen, ldlA[mSR-BI] cells, fluorescence, single point. inhibition, % at 12.5 µM. Scavenger receptor class B member 1 (Mus musculus), Q61009. ldlA[mSR-BI] CHO cells, DiI-HDL uptake fluorescence, 3 h. 0.96% of 320,000 active;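 active = mean replicate inhibition of at least 70% and a set share of replicates each scoring 70 or more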;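 note: 0% = median of neutral control wells and 100% = median of positive control wells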
SR-BI uptake up: activators of SR-BI mediated DiI-HDL uptake, primary screen, ldlA[mSR-BI] CHO cells, DiI fluorescence. 3 h; 100 = double the neutral-control signal. activation, % at 12.5 µM. 0.096% of 320,000 active. AID 504775, 2011;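 active = mean replicate activation of at least 60% and every replicate at or above 60%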;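 note: 0% = median plate neutral-control signal and 100% = twice that signal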
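Assay system: LDL receptor-deficient CHO ldlA cells overexpressing murine SR-BI / Medium: BSA-supplemented, HEPES-buffered Ham's F12, pH 7.4 / Probe or stimulus: DiI-labelled HDL at 10 µg/mL final / Timing: compound with DiI-HDL co-incubation, 3 h at 37 °C / Technique: bottom-read cell fluorescence after medium removal, ex 550/em 595 nm / Measure: HDL uptake via cellular fluorescence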
sPLA2-III inh: human group III sPLA2 inhibitors, primary screen, biochemical, QFRET, BODIPY PC-A2 liposome substrate; 0.56% of 370,000 active; Group 3 secretory phospholipase A2 (Homo sapiens), Q9NZ20; AID 743126, 2013; QFRET BODIPY PC-A2 liposome hydrolysis, fluorescence; inhibition, % at 12.2 µM;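 active = inhibition above mean plus 3 SD of compounds lying within the high and low control bounds, cut at about 19% in these data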;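 note: 0% = median of test compound wells and 100% = no enzyme DMSO wells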
Xi reactivation: activators of inactive X chromosome reactivation, primary screen, imaging, XiGFP fibroblasts, GFP high-content imaging, set 2; 0.055% of 360,000 active; activation, % at 7.58 µM; XiGFP mouse fibroblasts, % GFP-positive cells imaging, 3 d; cells co-treated with 5-aza-dC sensitizer; scaled so ellipticine positive control = 100%;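 active = mean normalized replicate activation at least 10% and every replicate at or above 10%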;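 note: 0% = median of on-plate neutral control wells and 100% = ellipticine 6 µM median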
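System: XiGFP fibroblasts, SV40-immortalized. Medium: DMEM plus 5-aza-dC sensitizer. Doses: single point. Timing: 3 d treatment, 15 min room-temperature fixation. Control set: ellipticine 6 µM.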
NSD2 inh: NSD2 histone methyltransferase inhibitors, primary screen, biochemical, AlphaScreen, single concentration, set 2. Histone-lysine N-methyltransferase NSD2 (Homo sapiens), O96028. NSD2 peptide methylation, 120 min. inhibition, % at 12.5 µM. 0.54% of 310,000 active. AID 743445, 2014; in the data active = inhibition above about 50%
Starred values were filed as active, the others as inactive; . = no result given. Most compounds without a hit are left out; they make up all but 2% or so of the library.

SMILES	ARNT TACC3 PPI	SR-BI DiI inh	SR-BI uptake up	sPLA2-III inh	Xi reactivation	NSD2 inh
CC(=O)c1ccc(NS(=O)(=O)c2ccc3c(c2)N(C)CCO3)cc1	8	3	-3	2	0	4
COc1ccc(C(C(=O)NC(C)(C)C)N(C(=O)CCC(=O)Nc2cc(C)on2)c2cc(C)cc(C)c2)cc1 (centres undefined)	-4	.	.	-1	1	14
COc1ccc(C(CC(=O)O)c2cc(OC)c(OC)c(OC)c2)cc1OC (centres undefined)	-6	-430	430*	4	1	-1
COc1ccnc(N=CNOCc2ccc(Cl)cc2)c1C#N	-5	.	.	1	0	-2
FC(F)(F)c1cccc(Oc2nc(-c3ccccc3)nnc2C(F)(F)F)c1	-5	12	-12	-2	.	-1
N#C/C(=C/c1ccc(-c2ccc(S(N)(=O)=O)cc2)o1)c1nc2ccccc2s1	5	27	-27	7	92*	-1
CCOc1cc(NC(=O)C2CC2)c(OCC)cc1NC(=O)c1ccccc1OCC	-1	72*	-72	-1	0	0
CC(C)N1C(=O)CCC1C(=O)N1CCCc2ccccc21 (centres undefined)	13*	-20	20	9	.	7
O=C(c1cc(-c2ccncc2)nc2c(Cl)cccc12)N1CCN(c2ccccc2F)CC1	13	73*	-73	-30	0	2
O=C(CNC(=O)c1ccc(Br)cc1)N/N=C/c1ccc[nH]1	11	16	-16	-2	0	0
NNC(=O)C1C(O)CCC2CN3CCc4c([nH]c5ccccc45)C3CC21 (centres undefined)	-3	-20	20	-4	0	-23
CCCOc1ccc(C(=O)NNC(=S)NC(=O)c2cccs2)cc1	19	-5	5	32*	6	.
Cc1cc(=O)[nH]c(N/N=C/c2ccc(Br)s2)n1	61*	-11	11	6	0	-1
CCOc1ccc(OCCn2nnc3ccccc3c2=O)cc1	0	-152	152*	2	0	1
COCCCN(C(=O)CSCC(=O)Nc1cccc(C)c1)c1c(N)n(Cc2ccccc2)c(=O)[nH]c1=O	0	16	-16	0	0	2
Cc1nc2ccccc2c(=O)n1/N=C/c1ccc2ccccc2c1O	12	90*	-90	.	0	1
C=CCn1nc([N+](=O)[O-])nc1Sc1cccc2cccnc12	74*	17	-17	.	.	0
Nc1ccc2c(c1)C(=O)c1ccccc1-2	-2	-14	14	16	0	.
CCOc1ccc(NC(=O)Nc2cc(OCC(F)(F)F)cc(OCC(F)(F)F)c2)cc1	2	75*	-75	2	0	-2
Cc1ccc(-c2nnc(SCC(=O)N/N=C/c3ccccc3C(=O)O)n2C2CCCCC2)cc1	3	-11	11	-15	0	-2
COc1cc(C(=O)NC2CCCCC2)ccc1OCc1ccc(Cl)cc1Cl	-3	76*	-76	-3	0	-3
CCCCOc1ccc(NC(=O)CSc2cccc3cccnc23)cc1	13	-7	7	-8	0	1
O=C(CSCc1ccc(Br)cc1)NCCc1ccccc1	-3	-34	34	4	0	-7
O=C(Nc1cccc(Cl)c1N1CCOCC1)c1ccco1	-2	13	-13	16	0	-6
CC1CCc2c(sc(NC(=O)c3ccc(-c4ccccc4[N+](=O)[O-])o3)c2C#N)C1 (centres undefined)	1	90*	-90	1	.	-5
SMILES	ARNT TACC3 PPI	SR-BI DiI inh	SR-BI uptake up	sPLA2-III inh	Xi reactivation	NSD2 inh
COc1ccc2c(c1)OC[C@H]1[C@H]2N2C(=O)c3ccc(C)cc3NC(=O)[C@@]2(C)[C@H]1c1ccccc1	-18	49	-49	40*	1	.
COc1ccc(Cl)cc1NC(=O)c1cc(C2CC2)on1	.	.	.	2	.	.
COc1ccc(NC(=O)Nc2cccc3c2O[C@H](CN(C)Cc2ccc(C(F)(F)F)cc2)[C@H](C)CN([C@H](C)CO)C3=O)cc1	-1	.	.	.	0	.
O=C(COC(=O)CNC(=O)c1ccc(Cl)cc1)Nc1ccc(Cl)cc1C(F)(F)F	.	-40	40	-11	0	1
O=C(c1ccc2c3c(cccc13)C(=O)N(O)C2=O)N1CCCCC1	-2	-19	19	4	.	1
COc1ccc(C(=O)NC(=S)Nc2ccc(NC(=O)c3ccco3)cc2)cc1[N+](=O)[O-]	5	1	-1	12	0	-1
COc1ccccc1NC(=O)N1CC(=O)N2[C@H](CO)[C@H](c3ccc(C#CCC(C)C)cc3)[C@H]2C1	.	.	.	.	0	.
Cc1cc(=O)[nH]c(N/N=C/c2ccc(O)c(O)c2)n1	67*	-5	5	1	0	3
COc1ccc(C(=O)c2cc([N+](=O)[O-])ccc2N2CCCC2)cc1	5	70*	-70	0	0	5
COc1ccc(NC(=O)N(C)C[C@H]2OCCCC[C@H](C)Oc3ccc(NC(=O)Nc4ccc5c(c4)OCO5)cc3C(=O)N([C@@H](C)CO)C[C@@H]2C)cc1	-2	.	.	-34	0	.
Cc1c(C(=O)NCc2n[nH]c(=S)n2-c2ccc(F)cc2)cccc1[N+](=O)[O-]	-12	-28	28	5	0	-3
O=C(CCN1CCOCC1)NNC(=S)NC(=O)c1ccccc1	48*	-33	33	9	0	-4
Cc1ccc(NC(=O)C(C)Sc2nc3nc(C)cc(C)n3n2)cc1 (centres undefined)	-1	-6	6	5	0	3
O=C(O)c1ccc(NC2=C(N3CCOCC3)C(=O)c3ccccc3C2=O)cc1	20	-19	19	1	0	95*
COc1cc(-c2nc(CN3CCN(C(=O)c4ccco4)CC3)c(C)o2)ccc1F	1	28	-28	-4	0	1
O=C(NCCN1CCCCC1)c1ccc(/C=N/O)nc1	27	-22	22	6	0	-7
COc1ccc(-c2nnc(-c3cc(OC)c(OC)c(OC)c3)o2)cc1OC	-9	76*	-76	1	.	1
CCCCCC1CC(CC(=O)NC(=S)Nc2ccc([N+](=O)[O-])cc2)C(=O)O1 (centres undefined)	-1	26	-26	-9	.	-4

Assay outcomes as filed in PubChem BioAssay.
